Results on 23 compounds are retold here after publication PMC9558256 (ACS Omega, 2022).

The term IC50 denotes the concentration needed to halve the response being measured. As a reminder, the CC50 is the concentration that lowers cell viability or growth by half.

Series [1] deals with L. donovani axenic amastigotes (LV9). As to the kind of experiment: In vitro antileishmanial evaluation on axenic amastigotes. The format is cell-based. The conditions noted are these: Leishmania donovani, read-out: IC50 on the axenic form of L. donovani.
A short description of series [2]: Cytotoxicity on RAW 264.7 macrophages. The format is cell-based. The conditions noted are these: mouse.
The subject of series [3] is P. falciparum resistant strain F32-ART. As to the kind of experiment: Antiplasmodial activity. The series is classed as cell-based. The conditions noted are these: Plasmodium falciparum, F32, read-out: P. falciparum F32ART IC50. In a few lines: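 Test compounds screened against artemisinin-resistant P. falciparum F32-ART (selected after 144 intermittent, increasing artemisinin doses) by SYBR Green at 1 and 10 μM, in triplicate, in two independent experiments. Compounds giving around or above 50% growth inhibition at 10 μM were retested at four doses, each in triplicate, to derive IC50.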

Series [4] has as its system L. donovani intramacrophage amastigote forms (LV9). As to the kind of experiment: In vitro antileishmanial evaluation on intramacrophage amastigotes. The series is classed as cell-based. The note with it: Leishmania donovani, RAW264.7, 48 h, read-out: L. donovani IC50. In a few lines:
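RAW 264.7 macrophages were infected with L. donovani LV9 axenic amastigotes at 10 parasites per macrophage. Test compound was added 24 h post-infection for 48 h, with top concentrations set from RAW 264.7 cytotoxicity. Parasite growth reduction was read by SYBR Green incorporation and IC50 derived by regression. Miltefosine served as reference drug.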

Series [5] is described as follows: Cytotoxicity on Vero cells. The format is cell-based. The note with it: African green monkey.
The subject of the next series is M. tuberculosis H37Rv. As to the kind of experiment: MIC determination by resazurin reduction microplate assay. The format is cell-based, Mycobacterium tuberculosis. The conditions noted are these: MIC comparison with literature BNF15.

SMILES strings stand for the structures. A value given as a limit tells only on which side of the number the result lay.

Turning to `CCCCNC=C1C(=O)C(=O)c2ccccc2C1=O` [Compound 29, 3-((Butylamino)methylene)naphthalene-1,2,4(3H)-trione], the IC50 in series [1] was under 10 µM; in series [3], 1.9 µM; in series [4] it was 6.33 µM. The CC50 is 46.5 µM in series [2] and over 50 µM in series [5].

For the compound `COc1cc(-c2c(NC3CCCCC3)oc3c2C(=O)c2ccccc2C3=O)cc(OC)c1OC` [Compound 19, 2-(Cyclohexylamino)-3-(3,4,5-trimethoxyphenyl)naphtho[2,3-b]furan-4,9-dione], in series [3], the IC50 was 6 µM. The compound further gave a CC50 in series [5] of over 100 µM.

Turning to `Cn1ncc2cc(-c3c(NC(C)(C)C)oc4c3C(=O)c3ccccc3C4=O)ccc21` [Compound 13, 2-(tert-Butylamino)-3-(1-methyl-1H-indazol-5-yl)naphtho[2,3-b]furan-4,9-dione], the IC50 in series [3] is over 10 µM.

In the case of `CC(C)(C)Nc1oc2c(c1-c1cc3ccccc3[nH]1)C(=O)c1ccccc1C2=O` [Compound 14, 2-(tert-Butylamino)-3-(1H-indol-2-yl)naphtho[2,3-b]furan-4,9-dione], the IC50 in series [3] was over 10 µM.

As for `Cn1ncc2cc(-c3c(NC4CCCCC4)oc4c3C(=O)c3ccccc3C4=O)ccc21` [Compound 20, 2-(Cyclohexylamino)-3-(1-methyl-1H-indazol-5-yl)naphtho[2,3-b]furan-4,9-dione], in series [3], the IC50 came out at 10 µM.

Consider `CCCCNc1oc2c(c1-c1ccc(Cl)cc1)C(=O)c1ccccc1C2=O` [Compound 23, 2-(Butylamino)-3-(4-chlorophenyl)naphtho[2,3-b]furan-4,9-dione], for which the 50% inhibitory concentration (IC50) in series [3] is over 10 µM.

Regarding `CC(C)(C)NC=C1C(=O)C(=O)c2ccccc2C1=O` [Compound 28, 3-((tert-Butylamino)methylene)naphthalene-1,2,4(3H)-trione], the IC50 was under 10 µM in series [1], 1.4 µM in series [3] and 3.5 µM in series [4]. Also, the results for the cytotoxic concentration (CC50) in series [2] and in series [5] were over 100 µM and over 50 µM, respectively.

For `COc1ccc(-c2c(NC(C)(C)C)oc3c2C(=O)c2ccccc2C3=O)cc1OC` [Compound 12, 2-(tert-Butylamino)-3-(3,4-dimethoxyphenyl)naphtho[2,3-b]furan-4,9-dione], in series [3], the 50% inhibitory concentration (IC50) is over 10 µM.

Take `CC(C)(C)Nc1oc2c(c1C1CCN(C(=O)OC(C)(C)C)CC1)C(=O)c1ccccc1C2=O` [Compound 16, tert-Butyl 4-(2-(tert-Butylamino)-4,9-dioxo-4,9-dihydronaphtho[2,3-b]furan-3-yl)piperidine-1-carboxylate]: the IC50 in series [1] was under 10 µM; in series [3], over 10 µM; in series [4] it was 6.97 µM. In series [2], the CC50 worked out at 49.2 µM.

The compound `CCCCCCCCCCCCCCCCOP(=O)([O-])OCC[N+](C)(C)C` [miltefosine, reference compound] came in with a CC50 in series [2] of 22.6 µM. For the same compound, the IC50 in series [4] came to 1.46 µM.

For the compound `O=C1c2ccccc2C(=O)c2c1oc(NC1CCCCC1)c2-c1ccc([N+](=O)[O-])o1` [Compound 21, 2-(Cyclohexylamino)-3-(5-nitrofuran-2-yl)naphtho[2,3-b]furan-4,9-dione], the half-inhibitory concentration (IC50) in series [3] was over 10 µM.

The compound `O=C1C=C(O)C(=O)c2ccccc21` [lawsone (1), 2-hydroxy-1,4-naphthoquinone, reference compound] yielded a cytotoxic concentration (CC50) in series [2] of 44 µM. In addition, the IC50 was over 10 µM in series [3] and 6.27 µM in series [4].

Regarding `CC(C)(C)Nc1oc2c(c1-c1ccc([N+](=O)[O-])o1)C(=O)c1ccccc1C2=O` [Compound 15, 2-(tert-Butylamino)-3-(5-nitrofuran-2-yl)naphtho[2,3-b]furan-4,9-dione], the IC50 in series [3] was over 10 µM.

On to `CCCCNc1oc2c(c1-c1ccc([N+](=O)[O-])o1)C(=O)c1ccccc1C2=O` [Compound 26, 2-(Butylamino)-3-(5-nitrofuran-2-yl)naphtho[2,3-b]furan-4,9-dione], for which the IC50 in series [3] was over 10 µM.

As to `CC(C)(C)Nc1oc2c(c1C1CCN(Cc3ccccc3)CC1)C(=O)c1ccccc1C2=O` [Compound 17, 3-(1-Benzylpiperidin-4-yl)-2-(tert-butylamino)naphtho[2,3-b]furan-4,9-dione], the “fold less active than BNF15 against M. tuberculosis” value in the series with M. tuberculosis H37Rv is on record as “about 7 fold”. Besides, in series [3], the IC50 came out at 2.5 µM. This compound also registered a CC50 in series [5] of 86 µM.

As for `CCCCNc1oc2c(c1-c1cc(OC)c(OC)c(OC)c1)C(=O)c1ccccc1C2=O` [Compound 24, 2-(Butylamino)-3-(3,4,5-trimethoxyphenyl)naphtho[2,3-b]furan-4,9-dione], the IC50 in series [3] was 9 µM. The compound further gave a 50% cytotoxic concentration (CC50) in series [5] of over 100 µM.

With `O=C1C(O)=C([C@H]2CC[C@H](c3ccc(Cl)cc3)CC2)C(=O)c2ccccc21` [atovaquone (7), atovaquone, reference compound], the CC50 in series [2] was 44 µM; in series [5], 6 µM. Moreover, the IC50 came to 0.001 µM in series [3] and 11.1 µM in series [4].

Turning to `CCCCNc1oc2c(c1C1CCN(Cc3ccccc3)CC1)C(=O)c1ccccc1C2=O` [Compound 27, 3-(1-Benzylpiperidin-4-yl)-2-(butylamino)naphtho[2,3-b]furan-4,9-dione], the IC50 in series [3] was 4 µM. This compound came in with a CC50 in series [5] of 24 µM.

Regarding `O=C1c2ccccc2C(=O)c2c1oc(NC1CCCCC1)c2C1CCN(Cc2ccccc2)CC1` [Compound 22, 3-(1-Benzylpiperidin-4-yl)-2-(cyclohexylamino)naphtho[2,3-b]furan-4,9-dione], the IC50 in series [3] amounted to 3.6 µM. The compound further registered a half-maximal cytotoxic concentration (CC50) in series [5] of 36 µM.

`CC(C)(C)Nc1oc2c(c1-c1ccc(Cl)cc1)C(=O)c1ccccc1C2=O` [Compound 9, 2-(tert-Butylamino)-3-(4-chlorophenyl)naphtho[2,3-b]furan-4,9-dione]: the concentration for half-maximal inhibition (IC50) in series [3] was over 10 µM.

On to `O=C1c2ccccc2C(=O)c2c1oc(NC1CCCCC1)c2-c1ccc(Cl)cc1` [Compound 18, 3-(4-Chlorophenyl)-2-(cyclohexylamino)naphtho[2,3-b]furan-4,9-dione], for which the results for the IC50 in series [1], in series [3] and in series [4] were under 10 µM, 11 µM and 9.41 µM, respectively. Also, the CC50 in series [2] stood at 54.2 µM; in series [5], 50 µM.

In the case of `COc1cc(-c2c(NC(C)(C)C)oc3c2C(=O)c2ccccc2C3=O)cc(OC)c1OC` [Compound 11, 2-(tert-Butylamino)-3-(3,4,5-trimethoxyphenyl)naphtho[2,3-b]furan-4,9-dione], the IC50 in series [3] was over 10 µM.

As for `CC(C)(C)Nc1oc2c(c1-c1cccc(Br)c1)C(=O)c1ccccc1C2=O` [Compound 10, 3-(3-Bromophenyl)-2-(tert-butylamino)naphtho[2,3-b]furan-4,9-dione], the IC50 in series [3] was over 10 µM.
